Measurements from different studies.
Compare with care: the assays were run in different laboratories. pEC50, pIC50, pKi: −log10 of the molar value.
LATS1: Serine/threonine-protein kinase LATS1 (LATS1, Homo sapiens, UniProt O95835)
SLC18A2: Synaptic vesicular amine transporter (SLC18A2, Homo sapiens, UniProt Q05940)
ADRA2A: Alpha-2A adrenergic receptor (ADRA2A, Homo sapiens, UniProt P08913)

With `Cc1cc(-c2ccnc3[nH]cc(F)c23)cc(F)c1[C@@]1(O)[C@H](C)CN(C(=O)CN)C[C@@H]1C` the pIC50 was 8.21 (LATS1; target engagement in cells, BRET).
`O=C(c1ccc(OCCN2CCCCC2)cc1)c1c(-c2ccc(O)cc2)sc2cc(O)ccc12` gave a pIC50 of 6.90 (SLC18A2; transporter uptake, inhibitor, radiometric; cell membranes).
`CC(C)C[C@H](NC(=O)[C@H](CC(C)C)NC(=O)[C@H](Cc1c[nH]c2ccccc12)NC(=O)[C@H](CCC(N)=O)NC(=O)[C@@H](NC(=O)[C@H](Cc1ccccc1)NC(=O)[C@H](CC(=O)O)NC(=O)[C@H](CCC(N)=O)NC(=O)[C@H](C)NC(=O)[C@H](C)NC(=O)[C@H](CCCNC(=N)N)NC(=O)[C@H](CCC(=O)O)NC(=O)[C@H](CC(=O)O)NC(=O)[C@H](CC(C)C)NC(=O)[C@H](Cc1ccc(O)cc1)NC(=O)[C@H](CCCCN)NC(=O)[C@H](CO)NC(=O)[C@H](Cc1ccc(O)cc1)NC(=O)[C@H](CC(=O)O)NC(=O)[C@H](CO)NC(=O)[C@@H](NC(=O)[C@H](Cc1ccccc1)NC(=O)[C@@H](NC(=O)CNC(=O)[C@H](CCC(N)=O)NC(=O)C(C)(C)NC(=O)[C@@H](N)Cc1c[nH]cn1)[C@@H](C)O)[C@@H](C)O)C(C)C)C(=O)N[C@@H](CC(=O)O)C(=O)NCC(=O)NCC(=O)N1CCC[C@H]1C(=O)N[C@@H](CO)C(=O)N[C@@H](CC(C)C)C(=O)N[C@@H](CCCNC(=N)N)C(=O)N[C@@H](Cc1c[nH]cn1)C(=O)N[C@@H](Cc1ccc(O)cc1)C(=O)N[C@@H](CC(C)C)C(=O)N[C@@H](CC(N)=O)C(=O)N[C@@H](CC(C)C)C(=O)N[C@H](C(=O)N[C@H](C(=O)N[C@@H](CCCNC(=N)N)C(=O)N[C@@H](CCC(N)=O)C(=O)N[C@@H](CCCNC(=N)N)C(=O)N[C@@H](Cc1ccc(O)cc1)C(N)=O)[C@@H](C)O)C(C)C` has a pEC50 of 9.55 (Gastric inhibitory polypeptide receptor (GIPR, Homo sapiens, UniProt P48546); reporter gene, agonist, luciferase).
The pKi of `Cc1cc(Oc2ncccc2CN2CCN(c3cccc(F)c3)CC2)ccc1-c1c(C)c(=O)[nH]c(=O)n1C` is reported as 7.05 (ADRA2A; ligand displacement, radioligand).
For `Clc1ccc(C2(c3ccc(-c4ccnc5[nH]ccc45)cc3)CCNCC2)cc1`, the pIC50 was 5.65 (LATS1; target engagement in cells, BRET).
`Cc1cc(Oc2ncccc2CN2CCN(c3ccccc3Br)CC2)ccc1-c1c(C)c(=O)[nH]c(=O)n1C` gave a pKi of 6.87 (ADRA2A; ligand displacement, radioligand).
With `O=C1Cc2cc(CCN3CCN(c4nsc5ccccc45)CC3)c(Cl)cc2N1` the pIC50 was 7.82 (SLC18A2; transporter uptake, inhibitor, radiometric; cell membranes).
The pIC50 of `c1cc(-c2ccc(C3CCNCC3)cc2)c2cc[nH]c2n1` is reported as < 4.30 (LATS1; target engagement in cells, BRET).
`Cc1cc(Oc2ncccc2CN2CCN(CCc3ccccc3)CC2)ccc1-c1c(C)c(=O)[nH]c(=O)n1C` has a pKi of 5.60 (ADRA2A; ligand displacement, radioligand).
With `CN1CCC(=C2c3ccccc3CC(=O)c3sccc32)CC1` the pIC50 was 4.99 (Carbonic anhydrase 1 (CA1, Homo sapiens, UniProt P00915); enzyme activity, inhibitor, absorbance; pH 7.4).
With `Cc1cnc(Nc2ccc(OCCN3CCCC3)cc2)nc1Nc1cccc(S(=O)(=O)NC(C)(C)C)c1` the pIC50 was 6.38 (SLC18A2; transporter uptake, inhibitor, radiometric; cell membranes).
The pKi of `Cc1cc(Oc2ncccc2CN2CCN(c3ncccc3C(F)(F)F)CC2)ccc1-c1c(C)c(=O)[nH]c(=O)n1C` is reported as 7.32 (ADRA2A; ligand displacement, radioligand).
For `CC(C)NCC(O)COc1ccc(COCCOC(C)C)cc1` (centres unmarked), the pIC50 was 5.12 (SLC18A2; transporter uptake, inhibitor).
`COc1cc(C)c(/C=C/C(C)=C/C=C/C(C)=C/C(=O)O)c(C)c1C` has a pIC50 of 4.90 (Carbonic anhydrase 2 (CA2, Homo sapiens, UniProt P00918); enzyme activity, inhibitor, absorbance; pH 7.4).
